Assay [1] is described as follows: inhibitors of TNFa-induced NFkB p65 translocation, primary screen, imaging, HUVEC, MLSMR starter and 10KST1 sets (AID 438;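 active = inhibition above 20% together with a positive visual image hit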;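 also: compound added about 3h40 before a 20 min TNFalpha stimulation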;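 as to inhibition: signal is the nuclear over cytoplasmic p65 intensity ratio per well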). Conditions: HUVEC TNFa-induced p65 nuclear translocation; cell count: measured here: nuclei count (cytotoxicity indicator), at 2.08 µM; inhibition: at 2 µM, stronger effect = higher value, 0% TNFa-plus-vehicle, 100% no-TNFa wells.
Assay [2] can be described thus: endothelial E-selectin expression blockers – imaging, HUVEC, immunofluorescence, MLSMR starter and 10KST1 sets, primary screen (AID 487;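 active = visually confirmed hit in the image check and inhibition above 20%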;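 as to inhibition: signal is fraction of cell area covered by stained E-selectin grains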;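 as to nuclei count: 100% = median nuclei count of all wells on the same plate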). The settings on record: HUVEC TNFalpha-induced E-selectin immunofluorescence imaging, at 2 µM; inhibition: stronger effect = higher value; nuclei count: measured here: cell number, toxicity.
Assay [3] in a line: Primary imaging screen for DUSP6 inhibitors that restore phospho-Erk in transfected HeLa cells, chemical complementation (AID 609;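 active = compounds giving at least 50% inhibition in the cell-based MKP-3 phosphatase rescue imaging test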;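 as to inhibition: phospho-Erk level distribution per well compared with pooled transfected vehicle control wells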). The settings on record: HeLa MKP-3 transfected, phospho-Erk imaging KS statistic, at 10 µM, cells stimulated with TPA for 15 min.
Assay [4] concerns the target Dual specificity protein phosphatase 6 (Homo sapiens) (UniProt Q16828). Described as above. Conditions: HeLa MKP-3 transfected, phospho-Erk imaging KS statistic; at 10 µM; stronger effect = higher value; cells stimulated with TPA for 15 min.
For assay [5], the target named is Voltage-gated potassium channel subunit beta-2 (Rattus norvegicus) (UniProt P62483). Kind of assay: inhibitors of rat Kvbeta2 reductase activity – biochemical, NADPH fluorescence, primary screen (AID 622;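 active = fluorescence slope higher than the sample average by over 3 SD, cut at about -0.22 in these data, passing the limit was not always enough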;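 also: slope of raw intensity against log time taken from 70 to 1610 s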). The settings on record: recombinant KvBeta, 4-cyanobenzaldehyde reduction, at 10 µM, stronger effect = higher value.
Assay [6] has the same target. The experiment in a line: enhancers of rat Kvbeta2 NADPH turnover – biochemical, NADPH fluorescence, primary screen (AID 623).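 Also: fluorescence intensity change per second fitted from 20 to 320 s.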 The settings on record: Recombinant KvBeta, NADPH fluorescence decrease slope, 10 min; at 10 µM; stronger effect = lower value.
Assay [7] concerns the target Alpha-2C adrenergic receptor (Homo sapiens) (UniProt P18825). Kind of assay: compounds altering alpha2C-coupled GIRK flux – cell-based, HEK293 alpha2C/GIRK1/2, thallium flux, primary screen (AID 624;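 active = fluorescence slope after compound addition differing from the mean of all screened samples at 99.7% confidence, in either direction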;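 also: slope of fluorescence ratio to pre-addition baseline per second over 15 to 24 s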). The settings on record: thallium flux BTC fluorescence, at 10 µM, actives lie on both sides.
Assay [8] in a line: inhibitors of larval lipid processing in zebrafish, primary screen, whole organism, PED6 fluorescence, gall bladder and intestine (AID 686;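 active = a full or partial loss of lipid-probe fluorescence in the fish gall bladder, intestine or both, judged by eye; inactive = no fluorescence loss, or compound toxic to the fish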;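 also: larvae 5 to 7 days old with five fish per well; signal comes from phospholipase A2 cleavage of quenched PED6 carried via bile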). The settings on record: Zebrafish larvae PED6 lipid processing, fluorescence scoring; screened at 20 µM (by protocol). The gist of the method: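 System: live zebrafish larvae aged 5-7 days, whole organism; measure: graded gall bladder and intestinal fluorescence inhibition per well; incubation: overnight exposure; reagent: ingested quenched lipid PED6 at 100 nM; signal: By-eye fluorescence microscopy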

The nature of assay [9]: loss of swimming-algae plug formation – whole organism, Chlamydomonas reinhardtii, WT vs cilia-less mutant, absorbance, 96-well, primary screen (AID 463189;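 active = inhibition at or above 50% relative to wild type and mutant plate controls; inactive = inhibition below 50%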;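 also: 0% = wild type cc124 cells in DMSO and 100% = ciliumless bld1 mutant cells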). Conditions: Chlamydomonas reinhardtii gravitaxis, OD600 absorbance, 2 days; at 10 µM; stronger effect = higher value.
[10] abbreviates: measured here: cell density z-score.
[11] abbreviates: measured here: nuclear c-Myc green intensity z-score.
Where [12] appears, read: measured here: nuclear pErk red intensity z-score, stronger effect = higher value.

Molecules are shown by their SMILES. Active and inactive are the calls of the source.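 The calls were made as follows, unless noted: active = NADPH fluorescence slope more negative than the mean of all samples by about 3 SD, 99.7% confidence; inactive = the rest.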

One may read the inhibition as the drop in the measured response relative to a control, in per cent.

Sequence of Dual specificity protein phosphatase 6 (Homo sapiens) (Q16828 whole entry, looked up): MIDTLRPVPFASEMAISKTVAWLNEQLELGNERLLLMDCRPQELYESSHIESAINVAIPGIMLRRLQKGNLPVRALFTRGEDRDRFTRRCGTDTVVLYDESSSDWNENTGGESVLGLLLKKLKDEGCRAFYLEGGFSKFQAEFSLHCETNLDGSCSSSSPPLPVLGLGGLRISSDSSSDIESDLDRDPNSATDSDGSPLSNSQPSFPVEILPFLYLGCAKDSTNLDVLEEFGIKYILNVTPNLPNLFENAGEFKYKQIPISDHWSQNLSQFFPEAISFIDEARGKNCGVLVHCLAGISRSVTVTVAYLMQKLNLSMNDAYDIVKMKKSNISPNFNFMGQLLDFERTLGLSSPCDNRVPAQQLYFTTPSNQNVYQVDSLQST
Sequence of Alpha-2C adrenergic receptor (Homo sapiens) (P18825 whole entry, looked up): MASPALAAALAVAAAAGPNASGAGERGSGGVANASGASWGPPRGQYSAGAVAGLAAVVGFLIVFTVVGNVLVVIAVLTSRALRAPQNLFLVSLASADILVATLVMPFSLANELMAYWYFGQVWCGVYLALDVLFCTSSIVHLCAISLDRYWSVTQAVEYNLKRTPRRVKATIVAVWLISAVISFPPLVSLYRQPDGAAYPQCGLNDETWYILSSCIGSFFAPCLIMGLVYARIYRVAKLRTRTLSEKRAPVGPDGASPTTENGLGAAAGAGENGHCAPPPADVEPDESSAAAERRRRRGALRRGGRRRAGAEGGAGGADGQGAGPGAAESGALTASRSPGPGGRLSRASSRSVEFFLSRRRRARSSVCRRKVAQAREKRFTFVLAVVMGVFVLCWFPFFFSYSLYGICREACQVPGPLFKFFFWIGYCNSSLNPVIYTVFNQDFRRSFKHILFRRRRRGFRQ
Sequence of Voltage-gated potassium channel subunit beta-2 (Rattus norvegicus) (P62483 whole entry, looked up): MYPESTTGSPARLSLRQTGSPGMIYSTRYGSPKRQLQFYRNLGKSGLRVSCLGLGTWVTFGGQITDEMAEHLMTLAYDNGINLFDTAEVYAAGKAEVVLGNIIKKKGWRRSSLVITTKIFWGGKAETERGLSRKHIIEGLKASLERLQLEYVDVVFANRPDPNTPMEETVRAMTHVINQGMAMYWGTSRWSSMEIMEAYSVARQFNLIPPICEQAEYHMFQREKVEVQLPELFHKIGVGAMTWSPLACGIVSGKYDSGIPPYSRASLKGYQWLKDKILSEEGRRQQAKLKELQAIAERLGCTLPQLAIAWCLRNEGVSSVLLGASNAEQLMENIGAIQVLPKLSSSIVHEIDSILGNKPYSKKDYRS

In the case of `O=C(Nc1ccc2c(c1)OCO2)c1cc2n(n1)C(C(F)(F)F)CC(c1ccccc1)N2` (stereo not drawn), in [1], the cell count came out at 415. The inhibition in assay [1] was -5.8% (inactive); in [2], 33.8% (inactive); in [4], 7.48% (inactive); in assay [9] it was -16.3% (inactive). This molecule came in with a nuclei count in assay [2] of 65.6%. Moreover, the results for the z-score in assay [3] (setting [10]), in assay [3] (setting [11]) and in [3] (setting [12]) were -0.336, 0.972 and -0.0303, respectively. Further, the fluorescence slope in assay [5] was -0.544 (inactive). The NADPH fluorescence slope in assay [6] is -7.9e-05 (inactive). Moreover, the slope in assay [7] was 0.00462 (inactive). The molecule was called inactive in assay [8].
Regarding `CCOc1ccc(-c2nnc3sc(-c4ccccc4OC)nn23)cc1`, the cell count in assay [1] stood at 613. Also, the inhibition in assay [1] was -5.4% (inactive); in assay [2], 36% (inactive); in assay [4], -9.66% (inactive); in assay [9] it was 0.927% (inactive). In addition, the nuclei count in assay [2] turned out to be 174%. Also, the z-score in [3] (setting [10]) is -0.391; in assay [3] (setting [11]), 2.01; in [3] (setting [12]) it was -1.56. The fluorescence slope in assay [5] was -0.403 (inactive). Moreover, the NADPH fluorescence slope in assay [6] is -0.000132 (inactive). For the same molecule, the slope in [7] is 0.00485 (inactive). Further, the molecule was classed as inactive in assay [8].
Consider `COC(=O)c1ccc(OC(=O)c2ccc(OC)c(OC)c2)c(OC)c1`, for which the cell count in assay [1] was found to be 601. For the same molecule, the inhibition in assay [1] is -0.3% (inactive); in assay [2], 2.2% (inactive); in [4], 11.4% (inactive); in assay [9] it was 1.14% (inactive). In assay [2], this molecule gave a nuclei count of 142%. The results for the z-score in assay [3] (setting [10]), in [3] (setting [11]) and in [3] (setting [12]) were 0.251, -0.0242 and -0.151, respectively. The fluorescence slope in [5] is -0.491 (inactive). Also, the NADPH fluorescence slope in [6] is -0.000121 (inactive). Moreover, the slope in assay [7] was 0.00612 (inactive). The result in assay [8] was inactive.
`CCN1CC2=C(OC(N)=C(C#N)C2c2ccccc2)/C(=C\c2ccccc2)C1` (stereo not drawn): the cell count in assay [1] amounted to 489. Moreover, the inhibition is -6.9% (inactive) in [1], -190% (inactive) in [2], 9.61% (inactive) in assay [4] and 14.6% (inactive) in [9]. Further, in [2], the nuclei count stood at 174%. The figures for the z-score in [3] (setting [10]), in [3] (setting [11]) and in assay [3] (setting [12]) were 0.232, -0.856 and 0.432, respectively. Besides, the fluorescence slope in [5] was -0.332 (inactive). In assay [6], the NADPH fluorescence slope is -1.3e-05 (inactive). Moreover, the slope in [7] was 0.00402 (inactive). In assay [8], the outcome was “active; no signal in intestine only”.
On to `C=CCN(C(=O)CCC(=O)O)C1CC(=O)N(c2ccc(OCCC)cc2)C1=O` (stereo not drawn), for which the cell count in assay [1] turned out to be 454. The inhibition is -10.8% (inactive) in assay [1], -213% (inactive) in assay [2], -2.29% (inactive) in assay [4] and 6.01% (inactive) in assay [9]. Also, the nuclei count in assay [2] is 223%. For the same molecule, the results for the z-score in [3] (setting [10]), in assay [3] (setting [11]) and in assay [3] (setting [12]) were 0.015, -1.26 and -0.0284, respectively. For the same molecule, the fluorescence slope in assay [5] was -0.384 (inactive). The NADPH fluorescence slope in assay [6] was -2.5e-05 (inactive). Further, the slope in [7] was 0.00464 (inactive). The result in assay [8] was inactive.
On to `c1ccc(C2=Nn3c(nnc3-c3ccccn3)SC2)cc1`, for which the cell count in [1] was 589. Moreover, the inhibition was -10.9% (inactive) in assay [1], -79.3% (inactive) in [2], -9.66% (inactive) in assay [4] and -6.13% (inactive) in [9]. The nuclei count in assay [2] is 170%. For the same molecule, the z-score in assay [3] (setting [10]) is -0.434; in assay [3] (setting [11]), 1.46; in assay [3] (setting [12]) it was 1.25. Further, the fluorescence slope in assay [5] is -0.412 (inactive). In addition, in [6], the NADPH fluorescence slope was -0.000132 (inactive). In [7], the slope is 0.00684 (inactive). Besides, in assay [8], the outcome was inactive.
For the molecule `COc1ccccc1N1CCN(C2CCN(C(=O)c3cccs3)CC2)CC1`, the cell count in [1] was 390. Besides, the inhibition in assay [1] was -7.8% (inactive); in assay [2], -197% (inactive); in [4], -5.89% (inactive); in assay [9] it was 22.3% (inactive). Moreover, the nuclei count in assay [2] stood at 173%. Further, the z-score in assay [3] (setting [10]) is -0.252; in [3] (setting [11]), 0.0653; in [3] (setting [12]) it was 1.15. In addition, the fluorescence slope in assay [5] was -0.397 (inactive). Besides, the NADPH fluorescence slope in assay [6] was -3e-05 (inactive). In addition, the slope in assay [7] was 0.00342 (inactive). For the same molecule, in [8], the outcome was inactive.
As to `O=C(O)c1cnn2c(C(F)(F)F)cc(-c3ccco3)nc12`, the cell count in assay [1] was found to be 416. In addition, the inhibition in assay [1] is 1.3% (inactive); in [2], -45.3% (inactive); in [4], 9.39% (inactive); in [9], 17.4% (inactive). For the same molecule, the nuclei count in assay [2] was 96.3%. The z-score in [3] (setting [10]) is 1.16; in [3] (setting [11]) it was -0.0109; in [3] (setting [12]), -0.464. The fluorescence slope in assay [5] is -0.48 (inactive). Moreover, in [6], the NADPH fluorescence slope was -7.9e-05 (inactive). Further, in [7], the slope is 0.005 (inactive). The molecule was called inactive in assay [8].
In the case of `COc1ccc(CCn2c(C)ccc2C)cc1OC`, the cell count in assay [1] amounted to 476. The inhibition in assay [1] was -5.7% (inactive); in [2] it was -58.3% (inactive); in [4], 3.66% (inactive); in assay [9] it was -7.78% (inactive). In addition, the nuclei count in assay [2] was 112%. Besides, the z-score is -0.324 in assay [3] (setting [10]), 0.735 in [3] (setting [11]) and -0.301 in assay [3] (setting [12]). For the same molecule, in assay [5], the fluorescence slope is -0.488 (inactive). The NADPH fluorescence slope in assay [6] was -8e-05 (inactive). The slope in [7] was 0.00401 (inactive). For the same molecule, the call in [8] was inactive.
For the molecule `CSc1nc(N)c(C#N)c(-c2ccccc2Cl)c1C#N`, the cell count in assay [1] came to 361. Moreover, the inhibition is -5.2% (inactive) in assay [1], 16.8% (inactive) in assay [2], -2.07% (inactive) in assay [4] and -18.7% (inactive) in assay [9]. The same molecule came in with a nuclei count in assay [2] of 95%. Also, the z-score was -2.2 in assay [3] (setting [10]), 1.67 in assay [3] (setting [11]) and -0.0312 in [3] (setting [12]). Besides, the fluorescence slope in assay [5] was -0.456 (inactive). The NADPH fluorescence slope in assay [6] was -0.000311 (inactive). Further, the slope in assay [7] was 0.00479 (inactive). In addition, the outcome in [8] was inactive.
With `CSc1nnc(N(CCC#N)CCC#N)s1`, in assay [1], the cell count came out at 351. In addition, the inhibition is -2.1% (inactive) in [1], -46.6% (inactive) in [2], 17% (inactive) in [4] and 29.7% (inactive) in [9]. In addition, the nuclei count in assay [2] is 91%. For the same molecule, the z-score in assay [3] (setting [10]) was 0.261; in [3] (setting [11]) it was 1.77; in [3] (setting [12]) it was -1.54. Moreover, in assay [5], the fluorescence slope was -0.487 (inactive). Moreover, the NADPH fluorescence slope in assay [6] was -9.5e-06 (inactive). Also, in [7], the slope was 0.0048 (inactive). The result in assay [8] was inactive.

Source of the values: PubChem BioAssay.
